Test results taken from ChEMBL document CHEMBL1130413, “Novel 3'-C/N-substituted 2',3'-beta-D-dideoxynucleosides as potential chemotherapeutic agents. 1. Thymidine derivatives: synthesis, structure, and broad spectrum antiviral properties” (J Med Chem, 1997).
In brackets after ≈: the same amount, converted by molar mass.

Key:
FM3A [1] = test: EC50 is the cytotoxic concentration of compound required to reduce FM3A/TK- (Thymidine kinase deficient murine mammary carcinoma cells) cell viability by 50%.; assay type: functional, cell-based; conditions: Mus musculus
How it was run: (§1)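 Murine L1210 or FM3A-derived cells seeded at 5 × 10^5 cells/mL with varying compound concentrations. Incubated 2 days at 37 °C in humidified CO2. Viable cells counted with a Coulter counter. Value is the concentration reducing viable cell number by 50%.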

E6SM [2] = test: 50% Minimum inhibitory concentration which is required to reduce cytopathogenicity induced by (KOS) strain of HSV-1 virus on human E6SM cells.; assay type: functional
How it was run: (§2)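 Confluent cell monolayers infected with 100 CCID50 virus and left 1 h for adsorption. Residual virus then removed and compound added at serial dilutions (400, 200, 100 ... µg/mL). Value is the concentration giving 50% reduction of CPE.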

L1210 = test: EC50 is the cytotoxic concentration of compound required to reduce L1210 (murine leukemia cells) cell viability by 50%.; assay type: functional, cell-based; conditions: Mus musculus; how it was run: as §1
MT4 [3] = test: 50% effective concentration of compound which is required to protect human MT-4 cells against cytopathogenicity of HIV-1.; assay type: functional, cell-based
E6SM [4] = test: 50% Minimum inhibitory concentration which is required to reduce cytopathogenicity induced by (196) strain of HSV-2 virus on human E6SM cells.; assay type: functional; how it was run: as §2
MT4 [5] = test: 50% effective concentration of compound which is required to protect human MT-4 cells against cytopathogenicity of HIV-2.; assay type: functional, cell-based
HEL [6] = test: 50% Minimum inhibitory concentration which is required to reduce cytopathogenicity induced by (Lyons) strain of HSV-2 virus on human embryonic HEL cells.; assay type: functional; how it was run: as §2
CEM-TK(-) [7] = test: Cytotoxic concentration which is required to reduce CEM/TK- cell viability by 50%.; assay type: functional; conditions: Homo sapiens
HEL [8] = test: 50% Minimum inhibitory concentration which is required to reduce cytopathogenicity induced by (KOS) strain of HSV-1 virus on human embryonic HEL cells.; assay type: functional; how it was run: as §2
E6SM [9] = test: 50% Minimum inhibitory concentration which is required to reduce cytopathogenicity induced by TK-(B2006) strain of HSV-1 virus on human E6SM cells.; assay type: functional; how it was run: as §2
MOLT-4 = test: EC50 is the cytotoxic concentration of compound required to reduce Molt4/C8 (human T-lymphocyte) cell viability by 50%.; assay type: functional, cell-based
How it was run: (§3)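 Human CEM or Molt-4 cells seeded at 7.5 × 10^5 cells/mL with varying compound concentrations. Incubated 3 days at 37 °C in humidified CO2. Viable cells counted with a Coulter counter. Value is the concentration reducing viable cell number by 50%.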

FM3A [10] = test: EC50 is the cytotoxic concentration of compound required to reduce FM3A/TK- HSV-1TK+ cell viability by 50%.; assay type: functional, cell-based; conditions: Mus musculus; how it was run: as §1
E6SM [11] = test: 50% Minimum inhibitory concentration which is required to reduce cytopathogenicity induced by (Lyons) strain of HSV-2 virus on human E6SM cells.; assay type: functional; how it was run: as §2
CEM-TK(-) [12] = test: 50% effective concentration of compound which is required to protect Thymidine kinase deficient human CEM (CEM/TK-) cells against HIV-2.; assay type: functional, cell-based
[13] = Selectivity index of HIV-1 and HIV-2 with respect to MT-4 cells; assay type: functional, MT4
How it was run: (§4)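 Selectivity index calculated as average CC50 divided by average EC50. Each average comes from two independent experiments, using HIV-1 (IIIB) and HIV-2 (ROD) in CEM or MT-4 cells.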

MT4 [14] = test: Cytotoxic concentration which is required to reduce human MT-4 cell viability by 50%.; assay type: functional
FM3A [15] = test: EC50 is the cytotoxic concentration of compound required to reduce FM3A (murine mammary carcinoma cells) cell viability by 50%.; assay type: functional, cell-based; conditions: Mus musculus; how it was run: as §1
E6SM [16] = test: 50% Minimum inhibitory concentration which is required to reduce cytopathogenicity induced by Vaccinia virus (VV) on human E6SM cells.; assay type: functional; how it was run: as §2
E6SM [17] = test: 50% Minimum inhibitory concentration which is required to reduce cytopathogenicity induced by (F) strain of HSV-1 virus on human E6SM cells.; assay type: functional; how it was run: as §2
CCRF-CEM [18] = test: 50% effective concentration of compound which is required to protect human CEM cells against HIV-2 induced giant cell formation.; assay type: functional, cell-based
How it was run: (§5)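 CEM cells at 250000–300000 cells/mL infected with HIV-1 (IIIB) or HIV-2 (ROD) at 100 CCID50/mL. Infected cells mixed with serial compound dilutions and incubated 4 days at 37 °C. Syncytium (giant cell) formation then scored. Values averaged over two independent experiments.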

[19] = Minimum cytotoxic concentration which causes microscopically detectable alteration of normal cell morphology after 2 days of incubation.; assay type: functional; conditions: 48 h
How it was run: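 Uninfected E6SM cells exposed to compound for 2 days. Minimum concentration giving a microscopically detectable change in normal cell morphology recorded.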

E6SM [20] = test: 50% Minimum inhibitory concentration which is required to reduce cytopathogenicity induced by (Mc Intyre) strain of HSV-1 virus on human E6SM cells.; assay type: functional; how it was run: as §2
HEL [21] = test: 50% Minimum inhibitory concentration which is required to reduce cytopathogenicity induced by (OKA) strain of Varicella Zoster virus on human embryonic HEL cells.; assay type: functional
HEL [22] = test: 50% Minimum inhibitory concentration which is required to reduce cytopathogenicity induced by (G) strain of HSV-2 virus on human embryonic HEL cells.; assay type: functional; how it was run: as §2
E6SM [23] = test: 50% Minimum inhibitory concentration which is required to reduce cytopathogenicity induced by (G) strain of HSV-2 virus on human E6SM cells.; assay type: functional; how it was run: as §2
HEL [24] = test: 50% Minimum inhibitory concentration which is required to reduce cytopathogenicity induced by TK-(B2006) strain of HSV-1 virus on human embryonic HEL cells.; assay type: functional; how it was run: as §2
HEL [25] = test: 50% Minimum inhibitory concentration which is required to reduce cytopathogenicity induced by (Mc Intyre) strain of HSV-1 virus on human embryonic HEL cells.; assay type: functional; how it was run: as §2
CCRF-CEM [26] = test: 50% effective concentration of compound which is required to protect human CEM cells against HIV-1 induced giant cell formation.; assay type: functional, cell-based; how it was run: as §5
[27] = Selectivity index of HIV-1 and HIV-2 with respect to CEM cells; assay type: functional, CCRF-CEM; how it was run: as §4
CCRF-CEM [28] = test: Cytotoxic concentration which is required to reduce human CEM cell viability by 50%.; assay type: functional; how it was run: as §3

| Structure (SMILES) | MIC (E6SM [2]) [mg/L] | EC50 (MT4 [3]) [mg/L] | MIC (E6SM [4]) [mg/L] | EC50 (MT4 [5]) [mg/L] | MIC (HEL [6]) [mg/L] | CC50 (CEM-TK(-) [7]) [mg/L] | MIC (HEL [8]) [mg/L] | MIC (E6SM [9]) [mg/L] | MIC (E6SM [11]) [mg/L] | EC50 (CEM-TK(-) [12]) [mg/L] | Selectivity index [13] | CC50 (MT4 [14]) [mg/L] | MIC (E6SM [17]) [mg/L] | EC50 (CCRF-CEM [18]) [mg/L] | MCC [19] [µg/mL] | MIC (E6SM [20]) [mg/L] | MIC (HEL [22]) [mg/L] | MIC (E6SM [23]) [mg/L] | MIC (HEL [24]) [mg/L] | MIC (HEL [25]) [mg/L] | further results |
| --- | --- | --- | --- | --- | --- | --- | --- | --- | --- | --- | --- | --- | --- | --- | --- | --- | --- | --- | --- | --- | --- |
| CC(=O)O/N=C1/C[C@H](n2cc(C)c(=O)[nH]c2=O)O[C@@H]1CO.CC(=O)O/N=C1\C[C@H](n2cc(C)c(=O)[nH]c2=O)O[C@@H]1CO (racemic) | 0.9 | 0.05 | 70 | 0.05 | 2 | > 200 | 3.8 | > 200 | 4 | > 20 | 182 | 7.1 | 5 | 0.8 | 400 | 2 | 2.8 | 1 | > 5 | 2.7 | EC50 (FM3A [1]): > 200 mg/L; EC50 (L1210): 19 mg/L; EC50 (MOLT-4): 14 mg/L; EC50 (FM3A [10]): > 200 mg/L; EC50 (FM3A [15]): > 200 mg/L; MIC (E6SM [16]): 70 mg/L; MIC (HEL [21]): 20 mg/L; EC50 (CCRF-CEM [26]): 1 mg/L; Selectivity index [27]: 130; CC50 (CCRF-CEM [28]): 104 mg/L |
| O=c1[nH]c(=O)n([C@H]2C[C@H](O)[C@@H](CO)O2)cc1/C=C/Br [BRIVUDINE] | 0.007 (≈ 0.021 µM) | – | > 400 | – | 5 (≈ 15 µM) | – | 0.005 (≈ 0.015 µM) | 10 (≈ 30 µM) | > 400 | – | – | – | 0.02 (≈ 0.06 µM) | – | > 300 | 90 (≈ 270 µM) | 30 (≈ 90.1 µM) | 90 (≈ 270 µM) | 50 (≈ 150 µM) | 0.003 (≈ 0.00901 µM) | – |
| Nc1nc2c(ncn2COC(CO)CO)c(=O)[nH]1 [GANCICLOVIR] | 0.001 (≈ 0.00392 µM) | – | 0.006 (≈ 0.0235 µM) | – | – | – | – | 5 (≈ 19.6 µM) | 0.002 (≈ 0.00784 µM) | – | – | – | 0.002 (≈ 0.00784 µM) | – | > 100 | 0.003 (≈ 0.0118 µM) | – | 0.002 (≈ 0.00784 µM) | – | – | – |
| NC(=O)c1ncn([C@@H]2O[C@H](CO)[C@@H](O)[C@H]2O)n1 [RIBAVIRIN] | 60 (≈ 246 µM) | – | 150 (≈ 614 µM) | – | – | – | – | 150 (≈ 614 µM) | 100 (≈ 409 µM) | – | – | – | 80 (≈ 328 µM) | – | > 400 | 90 (≈ 369 µM) | – | 50 (≈ 205 µM) | – | – | – |
| Cc1cn([C@H]2C[C@H](N=[N+]=[N-])[C@@H](CO)O2)c(=O)[nH]c1=O [ZIDOVUDINE] | – | 0.0005 (≈ 0.00187 µM) | – | 0.0007 (≈ 0.00262 µM) | – | > 200 | – | – | – | > 25 | 3000 | 1.5 (≈ 5.61 µM) | – | 0.0009 (≈ 0.00337 µM) | – | – | – | – | – | – | EC50 (CCRF-CEM [26]): 0.0007 mg/L (≈ 0.00262 µM); Selectivity index [27]: >100000; CC50 (CCRF-CEM [28]): > 100 mg/L |
